The results in this text go back to ChEMBL document CHEMBL1140106, “Blocking estrogen signaling after the hormone: pyrimidine-core inhibitors of estrogen receptor-coactivator binding” (J Med Chem, 2008).

Some results are limits rather than exact numbers.

Assay [1] addresses Estrogen receptor beta (Homo sapiens, UniProt Q92731). Nature of the assay: Binding affinity to ERbeta assessed as inhibition of fluorescein-labeled nuclear receptor domain of steroid receptor coactivator 3 by TR-FRET assay. A general note: Time-resolved FRET reads energy transfer from a long-lived donor to a nearby acceptor.
The target in assay [2] is T1, Estrogen receptor (Homo sapiens, UniProt P03372).
T1 sequence (P03372 whole entry): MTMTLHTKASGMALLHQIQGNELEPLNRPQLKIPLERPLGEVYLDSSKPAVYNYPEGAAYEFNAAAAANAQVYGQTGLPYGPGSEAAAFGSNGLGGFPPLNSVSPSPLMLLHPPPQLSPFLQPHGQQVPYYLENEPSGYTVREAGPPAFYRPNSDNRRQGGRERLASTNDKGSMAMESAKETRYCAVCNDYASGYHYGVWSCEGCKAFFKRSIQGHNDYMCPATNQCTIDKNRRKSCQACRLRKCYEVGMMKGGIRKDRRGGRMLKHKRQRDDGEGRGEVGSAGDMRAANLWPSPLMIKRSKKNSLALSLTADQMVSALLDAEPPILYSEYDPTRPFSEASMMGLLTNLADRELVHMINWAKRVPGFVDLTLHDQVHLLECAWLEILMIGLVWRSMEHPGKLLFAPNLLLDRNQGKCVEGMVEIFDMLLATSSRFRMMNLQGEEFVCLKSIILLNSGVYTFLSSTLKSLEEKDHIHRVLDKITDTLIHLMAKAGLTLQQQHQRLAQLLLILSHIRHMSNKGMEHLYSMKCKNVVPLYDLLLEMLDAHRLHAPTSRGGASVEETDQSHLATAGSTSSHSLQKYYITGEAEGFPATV
The assay can be described thus: Binding affinity to ERalpha assessed as inhibition of fluorescein-labeled nuclear receptor domain of steroid receptor coactivator 3 by TR-FRET assay. A digest of the protocol:
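Fluorescein-SRC-3-NRD (50 nM) was then added for 1 h at room temperature in the dark. Buffer: 20 mM Tris pH 7.5, 0.01% NP40, 50 mM NaCl. SRC-1 Box II peptide served as positive control.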

Estrogen receptor beta, sequence (Q92731 whole entry, the tested form may be a part): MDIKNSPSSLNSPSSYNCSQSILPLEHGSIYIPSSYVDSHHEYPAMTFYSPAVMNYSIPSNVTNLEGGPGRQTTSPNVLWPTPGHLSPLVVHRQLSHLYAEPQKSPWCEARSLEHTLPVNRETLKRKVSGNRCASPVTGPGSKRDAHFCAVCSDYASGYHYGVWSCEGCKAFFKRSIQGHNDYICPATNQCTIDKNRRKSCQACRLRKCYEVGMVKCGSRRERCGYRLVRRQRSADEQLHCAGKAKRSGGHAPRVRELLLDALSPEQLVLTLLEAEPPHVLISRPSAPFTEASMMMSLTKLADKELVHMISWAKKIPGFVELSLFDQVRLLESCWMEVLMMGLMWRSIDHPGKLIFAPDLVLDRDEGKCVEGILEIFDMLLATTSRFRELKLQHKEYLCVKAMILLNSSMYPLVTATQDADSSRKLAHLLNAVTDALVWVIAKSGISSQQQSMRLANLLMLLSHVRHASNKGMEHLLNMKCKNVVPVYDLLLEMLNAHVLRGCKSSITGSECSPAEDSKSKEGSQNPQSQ

Usually Ki stands for the equilibrium dissociation constant of an inhibitor or competing ligand from its target. Turning to `CC(C)CNc1cc(/C=C/c2ccccc2)nc(N(C)CC(C)C)n1`, the Ki in assay [1] and in assay [2] was more than 1 mM each time. For the compound `CC(C)CNc1cc(SCC(C)C)nc(NCC(C)C)n1`, the Ki in assay [1] and in assay [2] was more than 1 mM in each case. Turning to `CC(C)(C)OC(=O)N(Cc1ccccc1)c1cc(CCc2cccc3ccccc23)nc(NCc2cccc3ccccc23)n1`, the Ki in assay [1] and in assay [2] was more than 1 mM each time.

As to `CC(C)CCc1cc(N(C)CC(C)C)nc(NCC(C)C)n1`, the Ki in assay [1] and in assay [2] was more than 1 mM throughout.

For the compound `CC(C)(C)OC(=O)N(Cc1cccc2ccccc12)c1cc(CCc2cccc3ccccc23)nc(NCc2ccccc2)n1`, the inhibition constant (Ki) in assay [1] and in assay [2] was more than 1 mM throughout. For `CC(C)CCc1cc(N(C)CC(C)C)nc(N(C)CC(C)C)n1`, the inhibitory constant (Ki) in assay [1] and in assay [2] was more than 1 mM each time.

On to `CC(C)CN(C(=O)OC(C)(C)C)c1cc(CCc2cccc3ccccc23)nc(NCc2cccc3ccccc23)n1`, for which the Ki in assay [1] and in assay [2] was more than 1 mM in each case. As to `CC(C)CNc1cc(NCC(C)C)ncn1`, in assay [2], the Ki is more than 1 mM.

Take `CCc1cc(NCC(C)C)nc(NCC(C)C)n1`: the Ki in assay [1] is more than 1 mM. Take `CC(C)CCc1cc(NCC(C)C)nc(SCC(C)C)n1`: the inhibitory constant (Ki) in assay [1] and in assay [2] was more than 1 mM in each case. For the compound `CC(C)CCc1cc(N(CC(C)C)C(=O)OC(C)(C)C)nc(NCc2cccc3ccccc23)n1`, the Ki in assay [1] and in assay [2] was more than 1 mM in each case. With `CC(C)CCc1cc(CCC(C)C)nc(NCC(C)C)n1`, the Ki in assay [1] and in assay [2] was more than 1 mM throughout. With `CC(C)CNc1cc(NCC(C)C)nc(CCc2cccc3ccccc23)n1`, the Ki in assay [1] and in assay [2] was more than 1 mM each time. For the compound `CC(C)CCc1nc(NCc2ccccc2)cc(NCC(C)C)n1`, the Ki in assay [1] and in assay [2] was more than 1 mM in each case. Consider `CC(C)CCc1cc(SCc2ccccc2)nc(SCc2ccccc2)n1`, for which the inhibitory constant (Ki) in assay [1] and in assay [2] was more than 1 mM in each case.

On to `CC(C)CCc1cc(N(CC(C)C)C(=O)OC(C)(C)C)nc(NCc2ccccc2)n1`, for which the inhibition constant (Ki) in assay [1] and in assay [2] was more than 1 mM throughout. As for `CC(C)CCc1cc(N(Cc2cccc3ccccc23)C(=O)OC(C)(C)C)nc(NCc2ccccc2)n1`, the Ki in assay [1] and in assay [2] was more than 1 mM throughout.

Regarding `C(=C\c1cc(/C=C/c2ccccc2)nc(NCc2cccc3ccccc23)n1)/c1ccccc1`, the Ki in assay [1] and in assay [2] was more than 1 mM throughout. On to `CC(C)CN(C)c1cc(/C=C/c2ccccc2)nc(N(C)CC(C)C)n1`, for which the inhibition constant Ki in assay [1] and in assay [2] was more than 1 mM each time. In the case of `c1ccc(CNc2cc(CCc3cccc4ccccc34)nc(NCc3ccccc3)n2)cc1`, the Ki in assay [1] and in assay [2] was more than 1 mM each time. In the case of `CC(C)CCc1cc(S(=O)(=O)Cc2ccccc2)nc(S(=O)(=O)Cc2ccccc2)n1`, the Ki in assay [1] and in assay [2] was more than 1 mM in each case. Regarding `CC(C)CN(C(=O)OC(C)(C)C)c1cc(CCc2cccc3ccccc23)nc(NCc2ccccc2)n1`, the Ki in assay [1] and in assay [2] was more than 1 mM throughout. For the compound `CC(C)CNc1cc(CCc2ccccc2)nc(N(C)CC(C)C)n1`, the Ki in assay [1] and in assay [2] was more than 1 mM throughout. Consider `CC(C)CNc1cc(CCc2cccc3ccccc23)nc(N(C)CC(C)C)n1`, for which the Ki in assay [1] and in assay [2] was more than 1 mM in each case. In the case of `CC(C)CNc1nc(CCc2ccccc2)cc(N(C)CC(C)C)n1`, the inhibition constant (Ki) in assay [1] is more than 1 mM.

As to `C(=C\c1cc(NCc2ccccc2)nc(NCc2cccc3ccccc23)n1)/c1ccccc1`, the Ki in assay [1] and in assay [2] was more than 1 mM in each case. On to `C(=C\c1cc(NCc2cccc3ccccc23)nc(NCc2cccc3ccccc23)n1)/c1ccccc1`, for which the Ki in assay [1] and in assay [2] was more than 1 mM in each case. Consider `CC(C)CNc1nc(CCc2ccccc2)cc(N(Cc2ccccc2)C(=O)OC(C)(C)C)n1`, for which the Ki in assay [1] and in assay [2] was more than 1 mM each time. `CC(C)CCc1cc(OCC(C)C)nc(OCC(C)C)n1`: the inhibitory constant (Ki) in assay [1] and in assay [2] was more than 1 mM throughout. Turning to `O=S(=O)(Cc1ccccc1)c1cc(CCc2ccccc2)nc(S(=O)(=O)Cc2ccccc2)n1`, the Ki in assay [1] and in assay [2] was more than 1 mM throughout. Regarding `CC(C)CNc1nc(/C=C/c2ccccc2)cc(N(Cc2ccccc2)C(=O)OC(C)(C)C)n1`, the Ki in assay [1] is 0.132 mM; in assay [2], more than 1 mM. On the same counts, the results for `CC(C)CSc1cc(CCc2ccccc2)nc(SCC(C)C)n1` are more than 1 mM and more than 1 mM. Consider `CC(C)CNc1nc(CCc2cccc3ccccc23)cc(NCc2ccccc2)n1`, for which the Ki in assay [1] and in assay [2] was more than 1 mM in each case. Consider `c1ccc(CNc2cc(CCc3cccc4ccccc34)nc(NCc3cccc4ccccc34)n2)cc1`, for which the inhibitory constant (Ki) in assay [1] and in assay [2] was more than 1 mM throughout. With `CC(C)CNc1cc(CCc2cccc3ccccc23)nc(NCc2ccccc2)n1`, the Ki in assay [1] and in assay [2] was more than 1 mM each time. Take `CC(C)CNc1cc(S(=O)(=O)CC(C)C)nc(NCC(C)C)n1`: the Ki in assay [1] and in assay [2] was more than 1 mM each time. Regarding `c1ccc(CCc2cc(SCc3ccccc3)nc(SCc3ccccc3)n2)cc1`, the Ki in assay [1] and in assay [2] was more than 1 mM in each case.

On to `CC(C)CS(=O)(=O)c1cc(CCc2ccccc2)nc(S(=O)(=O)CC(C)C)n1`, for which the Ki in assay [1] and in assay [2] was more than 1 mM in each case. For the compound `CC(C)CNc1nc(CCc2cccc3ccccc23)cc(NCc2cccc3ccccc23)n1`, the Ki in assay [1] and in assay [2] was more than 1 mM each time.

Regarding `CC(C)CCc1nc(NCC(C)C)cc(NCC(C)C)n1`, the Ki in assay [1] and in assay [2] was more than 1 mM throughout.

With `CC(C)CNc1cc(OCC(C)C)nc(NCC(C)C)n1`, the Ki in assay [1] and in assay [2] was more than 1 mM each time.

Turning to `CC(C)CN(C)c1cc(CCc2cccc3ccccc23)nc(N(C)CC(C)C)n1`, the Ki in assay [1] and in assay [2] was more than 1 mM in each case.

Take `CC(C)CCc1cc(SCC(C)C)nc(SCC(C)C)n1`: the Ki in assay [1] and in assay [2] was more than 1 mM each time. Consider `CC(C)CCc1cc(NCC(C)C)nc(NCc2cccc3ccccc23)n1`, for which the Ki in assay [1] was more than 1 mM. On the same count and under the same terms, next, `CC(C)CCc1cc(NCc2cccc3ccccc23)nc(NCC(C)C)n1`: more than 1 mM. Regarding `CC(C)CCc1cc(CCC(C)C)nc(NCc2cccc3ccccc23)n1`, the Ki in assay [1] and in assay [2] was more than 1 mM in each case. `CC(C)CNc1cc(CCc2ccccc2)nc(NCc2ccccc2)n1`: the Ki in assay [1] is more than 1 mM. As to `CC(C)CNc1nc(CCc2cccc3ccccc23)cc(N(C)CC(C)C)n1`, the Ki in assay [1] is more than 1 mM.

`CC(C)CNc1nc(CCc2ccccc2)cc(NCc2cccc3ccccc23)n1`: the Ki in assay [1] and in assay [2] was more than 1 mM each time. `CC(C)CNc1nc(CCc2cccc3ccccc23)cc(N(Cc2cccc3ccccc23)C(=O)OC(C)(C)C)n1`: the Ki in assay [1] and in assay [2] was more than 1 mM throughout.

As to `CC(C)(C)OC(=O)N(Cc1cccc2ccccc12)c1cc(/C=C/c2ccccc2)nc(NCc2cccc3ccccc23)n1`, the Ki in assay [1] and in assay [2] was more than 1 mM in each case. Take `CC(C)CCc1cc(NCC(C)C)nc(S(=O)(=O)CC(C)C)n1`: the Ki in assay [1] and in assay [2] was more than 1 mM throughout. Consider `CC(C)CCc1cc(S(=O)(=O)CC(C)C)nc(S(=O)(=O)CC(C)C)n1`, for which the Ki in assay [1] and in assay [2] was more than 1 mM each time. For the compound `c1ccc(CCc2cc(CCc3ccccc3)nc(NCc3ccccc3)n2)cc1`, the Ki in assay [1] and in assay [2] was more than 1 mM throughout.

`CC(C)CNc1cc(CCc2cccc3ccccc23)nc(NCc2cccc3ccccc23)n1`: the Ki in assay [1] and in assay [2] was more than 1 mM each time. For the compound `CC(C)CNc1nc(CCc2cccc3ccccc23)cc(N(Cc2ccccc2)C(=O)OC(C)(C)C)n1`, the Ki in assay [1] and in assay [2] was more than 1 mM throughout. For `c1ccc(CCc2cc(NCc3ccccc3)nc(NCc3cccc4ccccc34)n2)cc1`, the Ki in assay [1] and in assay [2] was more than 1 mM each time. As for `CC(C)CN(C)c1cc(CCc2ccccc2)nc(N(C)CC(C)C)n1`, the Ki in assay [1] and in assay [2] was more than 1 mM in each case. On to `CC(C)CN(C(=O)OC(C)(C)C)c1cc(CCc2ccccc2)nc(NCc2ccccc2)n1`, for which the Ki in assay [1] and in assay [2] was more than 1 mM in each case. As to `CC(C)CCc1cc(N(Cc2cccc3ccccc23)C(=O)OC(C)(C)C)nc(NCC(C)C)n1`, the Ki in assay [1] and in assay [2] was more than 1 mM throughout. Turning to `c1ccc(CNc2cc(NCc3ccccc3)nc(NCc3ccccc3)n2)cc1`, the Ki in assay [1] and in assay [2] was more than 1 mM throughout. Regarding `CC(C)CCc1cc(N(Cc2ccccc2)C(=O)OC(C)(C)C)nc(NCc2cccc3ccccc23)n1`, the Ki in assay [1] and in assay [2] was more than 1 mM in each case. Regarding `CC(C)CCc1cc(N(Cc2ccccc2)C(=O)OC(C)(C)C)nc(NCC(C)C)n1`, the Ki in assay [1] and in assay [2] was more than 1 mM in each case.

Turning to `c1ccc(CNc2nc(CCc3cccc4ccccc34)cc(NCc3cccc4ccccc34)n2)cc1`, the Ki in assay [1] and in assay [2] was more than 1 mM each time.
